Screens deposited in PubChem BioAssay by The Scripps Research Institute Molecular Screening Center.
sPLA2-III inh: Inhibits HGIII-sPLA2 liposome hydrolysis, primary screen | Q9NZ20 | QFRET BODIPY PC-A2 liposome hydrolysis, fluorescence | inhibition, % at 12.2 µM | actives 0.56% (n = 370,000);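 active means inhibition above mean plus 3 SD of compounds lying within the high and low control bounds, cut at about 19% in these data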;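 further: 0% = median of test compound wells and 100% = no enzyme DMSO wells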
Target sequence (Q9NZ20 whole entry, looked up): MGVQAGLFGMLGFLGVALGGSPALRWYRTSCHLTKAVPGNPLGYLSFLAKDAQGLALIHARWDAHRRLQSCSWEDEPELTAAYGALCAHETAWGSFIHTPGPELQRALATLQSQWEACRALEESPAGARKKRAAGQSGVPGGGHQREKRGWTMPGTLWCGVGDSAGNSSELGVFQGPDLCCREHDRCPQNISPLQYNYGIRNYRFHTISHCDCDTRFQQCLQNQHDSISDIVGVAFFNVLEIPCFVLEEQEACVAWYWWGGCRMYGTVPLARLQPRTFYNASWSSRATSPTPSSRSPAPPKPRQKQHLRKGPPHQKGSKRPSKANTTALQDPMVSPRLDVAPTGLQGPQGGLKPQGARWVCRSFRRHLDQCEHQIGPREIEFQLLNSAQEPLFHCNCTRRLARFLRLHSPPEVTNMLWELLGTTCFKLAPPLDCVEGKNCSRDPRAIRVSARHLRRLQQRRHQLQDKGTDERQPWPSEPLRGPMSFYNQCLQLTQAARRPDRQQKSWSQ
proCasp7 act: counter-screen: procaspase-7 (human) activation. actives 0.093% (n = 330,000). AID 463210. activation, % at 8.5 µM. recombinant procaspase-7, Ac-DEVD-pNA absorbance 405 nm; D23A/D198A/D206A triple mutant, cannot self-cleave; scale: DMSO 0, 5 µM enzyme 100;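 active means percent activation above the screen-wide mean plus 3 SD, cut at about 25% in these data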
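System: Procaspase-7 triple mutant (PC-7 D3A); measure: % activation from two-timepoint absorbance difference, scaled to controls; times: 1 h compound preincubation, 2 h substrate cleavage, 25 °C; also added: Ac-DEVD-pNA substrate, 400 µM as added; measured by: Epi-absorbance of released pNA at 405 nm, two timepoints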
procasp3 activ: activates human procaspase-3; P42574; recombinant procaspase-3 D3A, Ac-DEVD-pNA absorbance 405 nm; activation, % at 8.5 µM; actives 0.11% (n = 330,000); AID 463141;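 active means activation above the mean of all tested compounds plus 3 SD, cut at about 21% in these data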;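 further: 0% = DMSO alone and 100% = DMSO wells spiked with extra 5 µM PC-3 D3A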
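assay system = Procaspase-3 D3A mutant | signal = absorbance at 405 nm, 0 and 120 min | times = 1 h preincubation plus 2 h reaction at 25 °C | repeats = single replicate | read-out = % activation between DMSO and enzyme-spiked controls | medium = Zinc-free HEPES saline buffer with Triton X-100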
PLC-beta3 inh: inhibitors of human phospholipase C beta3 | Q01970 | Purified PLC-beta3, fluorogenic substrate, fluorescence | inhibition, % at 12.2 µM | actives 0.18% (n = 370,000);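 further: 0% = median of compound wells on plate and 100% = full blocker control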
PLCg1 inh: blocks human PLC-gamma1 enzyme activity. purified PLC-gamma1, fluorogenic substrate, fluorescence. inhibition, % at 12.2 µM. actives 0.84% (n = 370,000). AID 720700; in the data active means inhibition above about 9.5%
PLCgamma1 ctr: inhibits human PLC-gamma1 in PLC-beta3 counter-screen | purified PLC-gamma1, fluorogenic substrate, fluorescence | shares compounds with PLCg1 inh | inhibition, % at 12.3 µM | actives 3.1% (n = 3,300) | AID 743258; in the data active means inhibition above about 9.5%
PLCb3 confirm: human PLC-beta3 inhibition, confirmation; shares compounds with PLCg1 inh; actives 1% (n = 3,300); AID 743261; purified PLC-beta3, fluorogenic substrate fluorescence; inhibition, % at 12.3 µM
* = called active by the depositor; i = inactive; nt = no result given. Rows were chosen to be rich in hits. Some 1.6% of all compounds tested hit in one or more screens of this group. Unless noted, no stated cut-off is given here; in the data, active means inhibition above about 11%; inactive means the rest.

SMILES	sPLA2-III inh	proCasp7 act	procasp3 activ	PLC-beta3 inh	PLCg1 inh	PLCgamma1 ctr	PLCb3 confirm
Cc1ccc(Nc2ncnc(N)n2)cc1C	4	-3	-4	6	10*	-6	1
CSc1ccccc1NC(=O)c1noc(C)c1[N+](=O)[O-]	-12	0	2	-10	3	nt	nt
COc1ccc(NC(=O)COc2ccc(C)cc2)c([N+](=O)[O-])c1	-2	0	-8	6	-4	nt	nt
CCn1cc(C2C3=C(CC(C)(C)CC3=O)N(c3ccccc3)C3=C2C(=O)CC(C)(C)C3)c(C)n1	5	-7	-3	-19	-16	nt	nt
Cc1cc(=O)[nH]c(N2CCCC2)n1	10	8	-4	5	12*	-9	-3
Cc1ccc(C2=CC(=O)CC(C)(C)C2=O)cc1	-5	nt	nt	6	2	nt	nt
O=C(NC1CCCCCCC1)C1CCN(S(=O)(=O)N2CCCC2)CC1	2	-5	7	3	11*	-6	-6
COc1cccc(C(=O)NCCS(=O)(=O)NC(C)CCc2ccccc2)c1 (stereo unspecified)	6	0	-12	-9	6	nt	nt
COc1ccc(NC(=O)c2ccccc2Oc2ccccc2)cc1	-4	6	0	-4	2	nt	nt
Cn1c(=O)c2c(nc(N3CCN(c4ccccn4)CC3)n2Cc2ccc(Cl)cc2Cl)n(C)c1=O	10	10	5	7	11*	4	1
NS(=O)(=O)c1ccc(NC(=O)CN(C(=O)C(F)(F)F)C2CCCC2)cc1	1	nt	nt	3	2	nt	nt
O=C(O)CCC(=O)CCC(=O)c1ccc(Cl)cc1	0	-3	-1	1	11*	-5	-1
Cn1c(=O)c2cc(S(=O)(=O)NC(Cc3ccccc3)C(=O)NCc3ccco3)ccc2n(C)c1=O (stereo unspecified)	-1	-4	-6	2	75*	-6	-2
Cc1nc([N+](=O)[O-])c(Br)n1Cc1ccccc1	10	1	12	-2	1	nt	nt
O=C(O)CC(NC(=O)C12CC3CC(CC(C3)C1)C2)c1cc([N+](=O)[O-])ccc1Cl (stereo unspecified)	9	-3	-1	6	13*	-5	-4
Cc1cccc(NC(=O)CSc2nnc(C3CC3)n2CC2CCCO2)c1 (stereo unspecified)	7	-5	7	0	3	nt	nt
CC(C)C(=O)Nc1cccc(NC(=O)c2cc3ccccc3o2)c1	-2	5	0	1	0	nt	nt
CC1CCCCC1NC(=S)NC(=O)c1ccccc1Cl (stereo unspecified)	12	0	3	-3	11*	-4	-4
COc1cccc(-n2c(C)nnc2SCC#N)c1	13	0	-1	13*	12*	-4	-1
C[C@H](O)[C@@H]1CN2CCc3c([nH]c4c(-c5ccccc5)cccc34)[C@@H]2C[C@@H]1N(C)C(=O)Nc1ccccc1	7	nt	nt	-125	-110	nt	nt
COc1cccc(COCCN2CCN(S(=O)(=O)c3ccc(C)cc3)CCC2=O)c1	-1	1	3	10	12*	-7	-4
N#C/C(=C\c1cccn1S(=O)(=O)c1ccccc1)S(=O)(=O)c1ccc(F)cc1	-3	nt	nt	-19	-9	nt	nt
C#CNC(=O)C1(CC=C)CCNCC1	8	1	2	12*	4	-5	-2
C=C(C)Cn1c(SCC(=O)N/N=C(\C)c2ccc([N+](=O)[O-])cc2)nnc1-c1ccc(Br)cc1	-2	nt	nt	11*	10*	2	3
Cc1ccc(-n2c(-c3ccccc3)n[nH]c2=S)cc1	14	-8	5	3	-2	nt	nt
SMILES	sPLA2-III inh	proCasp7 act	procasp3 activ	PLC-beta3 inh	PLCg1 inh	PLCgamma1 ctr	PLCb3 confirm
CC(C)(C)CC(C)(C)NC(=S)Nc1ccc(S(=O)(=O)N2CCOCC2)cc1	-24	4	3	4	1	nt	nt
N#Cc1cc([N+](=O)[O-])cnc1Nc1ccccc1	-6	-5	3	12*	10*	-2	0
COc1ccc(CNC(=O)c2cccc(S(=O)(=O)N3CCCCC3)c2)cc1OC	1	3	6	-4	1	nt	nt
CCCCNC(=O)COC(=O)CCC(=O)c1ccc(F)cc1	8	-10	2	4	6	nt	nt
Cc1c(NC(=S)N/N=C/C=C/c2ccc([N+](=O)[O-])cc2)c(=O)n(-c2ccccc2)n1C	-1	-2	2	4	12*	11*	5
COc1cccc(NC(=O)CN(c2ccc(C)cc2)S(=O)(=O)c2c(C)nn(C)c2C)c1	-20	-1	1	12*	2	-2	2
CSc1cc(SC)ncn1	0	nt	nt	12*	5	-6	-1
Cc1ccc([C@H]2C[C@@H](n3cc(-c4ccc(F)cc4)nn3)[C@H](O)CN2C(=O)c2cccs2)cc1	-17	nt	nt	2	-2	nt	nt
COc1ccc(CN(C)S(=O)(=O)c2ccc3c(c2)OCCO3)cc1	-16	0	2	-2	12*	-4	-5
Cc1ccc(S(=O)(=O)N=C2SCCCS2)cc1	-3	0	-7	3	9.9*	-3	1
O=C(CCc1nnc(CCCCc2ccccc2)o1)NCCC1CCCCO1 (stereo unspecified)	-3	16	-7	0	2	nt	nt
Cc1ccc(S(=O)(=O)N2CCOCC2)cc1NC(=O)c1cc2ccccc2oc1=O	-3	0	4	-3	10*	-4	1
Fc1ccc(C(c2nnnn2C2CCCC2)N(Cc2ccco2)CC2CCCO2)cc1 (stereo unspecified)	1	1	-3	12*	11*	-7	0
COc1ccc(N(CC(=O)Nc2ccc(C)cc2C)S(=O)(=O)c2c(C)n[nH]c2C)cc1	-6	6	0	-3	4	nt	nt
Cc1nn(S(=O)(=O)c2ccccc2)c(C)c1Sc1ccc([N+](=O)[O-])cc1	0	8	-4	2	1	nt	nt
Clc1cc(Br)ccc1OCCOCCN1CCOCC1	-7	4	4	14*	13*	-4	0
COC(=O)[C@]12C[C@H](CC(=O)N3CCCC3)C(=O)N(Cc3cccc4ccccc34)C1=C[C@H](COCc1ccccc1)O[C@@H]2C	4	nt	nt	3	9.5*	4	7
NC1=NC(=O)/C(=C/c2cccs2)S1	1	-5	9	2	15*	2	3
O=C(Nc1ccccc1)c1cccc(N2C(=O)C3C4C=CC(C4)C3C2=O)c1 (stereo unspecified)	1	6	-4	-5	3	nt	nt
